Source: ChEMBL document CHEMBL1138683 (J Med Chem, 2004)

Legend:
Rattus norvegicus [1] = experiment: Anticonvulsant activity after oral administration of 50 mg/kg dose after 15 min in rats; ++++means 100% of the animals protected; format: functional, organism-based; set-up: dose 50 mg/kg
How it was run: (§1)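 Oral dosing of rats at a single dose, compound dissolved or suspended in 0.5% methylcellulose. Protection in the MES or scMet test checked 15 min, 30 min, 1 h, 2 h and 4 h after dosing. Scored as 25/50/75/100% of animals protected (+ to ++++), – for none.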

Mus musculus [2] = experiment: Anti convulsant activity administered intra peritoneally to mouse at maximal electroshock test at 4 hr after the drug administered with dose of 30 mg/kg; 0/1= No of animals protected /No of animals tested; format: functional
Mus musculus [3] = experiment: Anti convulsant activity administered intra peritoneally to mouse for subcutaneous metrazol test at 0.5 hr with dose of 300 mg/kg; 1/1= No of animals protected /No of animals tested; format: functional
Mus musculus [4] = experiment: Anti convulsant activity administered intra peritoneally to mouse at maximal electroshock test at 0.5 h after the drug administered with dose of 30 mg/kg; 0/1= No of animals protected /No of animals tested; format: functional
Rattus norvegicus [5] = experiment: Anticonvulsant activity after oral administration of 100 mg/kg dose after 1 hr in rats; + means 25% of the animals protected; format: functional, organism-based; set-up: dose 100 mg/kg; how it was run: as §1
Mus musculus [6] = experiment: Anti convulsant activity administered intra peritoneally to mouse for subcutaneous metrazol test at 0.5 hr with dose of 30 mg/kg; 0/1= No of animals protected /No of animals tested; format: functional
Mus musculus [7] = experiment: Quantitative Anticonvulsant activity administered intraperitoneally to mouse for subcutaneous metrazol test; format: functional
How it was run: (§2)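 Mice dosed intraperitoneally with compound dissolved or suspended in 0.5% methylcellulose (0.01 mL per gram body weight). […] Protective index calculated as TD50/ED50 for each seizure test.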

[8] = Anti convulsant activity administered intra peritoneally to mouse for toxicity at 0.5 hr with dose of 100 mg/kg; 0/8= No of animals exhibiting toxicity /No of animals tested; format: organism-based; set-up: dose 100 mg/kg; settings: in vivo, ip
Mus musculus [9] = experiment: Anti convulsant activity administered intra peritoneally to mouse at maximal electroshock test at 4 hr after the drug administered with dose of 300 mg/kg; 0/1= No of animals protected /No of animals tested; format: functional
Rattus norvegicus [10] = experiment: Anticonvulsant activity after oral administration of 30 mg/kg dose after 1 hr in rats; ++means 50% animals protected; format: functional, organism-based; set-up: dose 30 mg/kg; how it was run: as §1
Rattus norvegicus [11] = experiment: Quantitative Anticonvulsant activity administered orally to rat for protective index in subcutaneous metrazol test; format: functional
How it was run: (§3)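 Oral dosing in rats with compound dissolved or suspended in 0.5% methylcellulose (0.04 mL per 10 g body weight). […] Protective index taken as TD50/ED50 for each test.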

Rattus norvegicus [12] = experiment: Quantitative Anticonvulsant activity administered orally to rat for subcutaneous metrazol test; format: functional; how it was run: as §3
Mus musculus [13] = experiment: Anti convulsant activity administered intra peritoneally to mouse at maximal electroshock test at 0.5 hr after the drug administered with dose of 300 mg/kg; 1/1= No of animals protected /No of animals tested; format: functional
Rattus norvegicus [14] = experiment: Anticonvulsant activity after oral administration of 50 mg/kg dose after 30 min in rats; +++ means 75% of the animals protected; format: functional, organism-based; set-up: dose 50 mg/kg
How it was run: (§4)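 Rats dosed orally with compound dissolved or suspended in 0.5% methylcellulose (0.04 mL per 10 g body weight). Anticonvulsant protection (MES or scMet) and toxicity scored at 15 min, 30 min, 1 h, 2 h and 4 h after dosing. Graded in steps of 25% of animals protected or showing toxicity.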

[15] = Anti convulsant activity administered intra peritoneally to mouse for toxicity at 4 hr with dose of 100 mg/kg; 0/4= No of animals exhibiting toxicity /No of animals tested; format: organism-based; set-up: dose 100 mg/kg; settings: in vivo, ip
Rattus norvegicus [16] = experiment: Anticonvulsant activity after oral administration of 30 mg/kg dose after 30 min in rats; ++ means 50% animals protected; format: functional, organism-based; set-up: dose 30 mg/kg; how it was run: as §1
[17] = Anti convulsant activity administered intra peritoneally to mouse for toxicity at 4 hr with dose of 300 mg/kg; 1/2= No of animals exhibiting toxicity /No of animals tested; format: organism-based; set-up: dose 300 mg/kg; settings: in vivo, ip
Rattus norvegicus [18] = experiment: Quantitative Anticonvulsant activity administered orally to rat for protective index in maximal electro shock test;TD50/ED50; format: functional; how it was run: as §3
Mus musculus [19] = experiment: Anti convulsant activity administered intra peritoneally to mouse for subcutaneous metrazol test at 4 hr with dose of 300 mg/kg; 1/1= No of animals protected /No of animals tested; format: functional
Rattus norvegicus [20] = experiment: Quantitative Anticonvulsant activity administered orally to rat for toxicity; format: functional; settings: po; how it was run: as §3
Mus musculus [21] = experiment: Anti convulsant activity administered intra peritoneally to mouse at maximal electroshock test at 4 hr after the drug administered with dose of 100 mg/kg; 0/3= No of animals protected /No of animals tested; format: functional
Mus musculus [22] = experiment: Quantitative Anticonvulsant activity administered intraperitoneally to mouse for protective index in subcutaneous metrazol test; format: functional; how it was run: as §2
Mus musculus [23] = experiment: Anti convulsant activity administered intra peritoneally to mouse for toxicity at 4 hr with dose of 30 mg/kg; 2/3= No of animals exhibiting toxicity /No of animals tested; format: functional
[24] = Quantitative Anticonvulsant activity administered intraperitoneally to mouse for toxicity; settings: in vivo, ip; how it was run: as §2
[25] = Anti convulsant activity administered intra peritoneally to mouse for toxicity at 0.5 hr with dose of 30 mg/kg; 0/4= No of animals exhibiting toxicity /No of animals tested; format: organism-based; set-up: dose 30 mg/kg; settings: in vivo, ip
Rattus norvegicus [26] = experiment: Quantitative Anticonvulsant activity administered orally to rat at maximal electro shock test; the interval in parenthesis stands for 95% confidence interval; format: functional; settings: po; how it was run: as §3
Mus musculus [27] = experiment: Anti convulsant activity administered intra peritoneally to mouse for subcutaneous metrazol test at 4 hr after the drug administered with dose of 30 mg/kg; 0/1= No of animals protected /No of animals tested; format: functional; settings: route intraperitoneal
[28] = Anti convulsant activity administered intra peritoneally to mouse for toxicity at 4 hr with dose of 30 mg/kg; 0/2= No of animals exhibiting toxicity /No of animals tested; format: organism-based; set-up: dose 30 mg/kg; settings: in vivo, ip
[29] = Anti convulsant activity administered intra peritoneally to mouse for toxicity at 0.5 hr with dose of 300 mg/kg; 4/4= No of animals exhibiting toxicity /No of animals tested; format: organism-based; set-up: dose 300 mg/kg; settings: in vivo, ip
Mus musculus [30] = experiment: Anti convulsant activity administered intra peritoneally to mouse for subcutaneous metrazol test at 4 hr after the drug administered with dose of 100 mg/kg; 0/1= No of animals protected /No of animals tested; format: functional
Mus musculus [31] = experiment: Quantitative Anticonvulsant activity administered intraperitoneally to mouse for protective index in maximal electro shock test;TD50/ED50; format: functional; how it was run: as §2
[32] = Anti convulsant activity administered intra peritoneally to mouse for toxicity at 4 hr with dose of 100 mg/kg; 1/4= No of animals exhibiting toxicity /No of animals tested; format: organism-based; set-up: dose 100 mg/kg; settings: in vivo, ip
[33] = Anti convulsant activity administered intra peritoneally to mouse for toxicity at 0.5 hr with dose of 300 mg/kg; 2/4= No of animals exhibiting toxicity /No of animals tested; format: organism-based; set-up: dose 300 mg/kg; settings: in vivo, ip
Rattus norvegicus [34] = experiment: Anticonvulsant activity after oral administration of 30 mg/kg dose after 4 hr in rats; + means 25% of the animals protected; format: functional, organism-based; set-up: dose 30 mg/kg; how it was run: as §1
Mus musculus [35] = experiment: Anti convulsant activity administered intra peritoneally to mouse for subcutaneous metrazol test at 4 hr with dose of 300 mg/kg; 0/1= No of animals protected /No of animals tested; format: functional
Mus musculus [36] = experiment: Anti convulsant activity administered intra peritoneally to mouse for toxicity at 4 hr with dose of 30 mg/kg; 0/3= No of animals exhibiting toxicity /No of animals tested; format: functional
Mus musculus [37] = experiment: Anti convulsant activity administered intra peritoneally to mouse for subcutaneous metrazol test at 0.5 h with dose of 300 mg/kg; 0/1= No of animals protected /No of animals tested; format: functional
[38] = Anti convulsant activity administered intra peritoneally to mouse for toxicity at 4 hr with dose of 300 mg/kg; 1/4= No of animals exhibiting toxicity /No of animals tested; format: organism-based; set-up: dose 300 mg/kg; settings: in vivo, ip
Mus musculus [39] = experiment: Anti convulsant activity administered intra peritoneally to mouse for toxicity at 4 hr with dose of 30 mg/kg; 1/3= No of animals exhibiting toxicity /No of animals tested; format: functional
[40] = Anti convulsant activity administered intra peritoneally to mouse for toxicity at 4 hr with dose of 100 mg/kg; 4/4= No of animals exhibiting toxicity /No of animals tested; format: organism-based; set-up: dose 100 mg/kg; settings: in vivo, ip
[41] = Anti convulsant activity administered intra peritoneally to mouse for toxicity at 4 hr with dose of 300 mg/kg; 2/2= No of animals exhibiting toxicity /No of animals tested; format: organism-based; set-up: dose 300 mg/kg; settings: in vivo, ip
Mus musculus [42] = experiment: Anti convulsant activity administered intra peritoneally to mouse at maximal electroshock test at 4 hr after the drug administered with dose of 300 mg/kg; 1/1= No of animals protected /No of animals tested; format: functional
[43] = Anti convulsant activity administered intra peritoneally to mouse for toxicity at 0.5 hr with dose of 100 mg/kg; 7/8= No of animals exhibiting toxicity /No of animals tested; format: organism-based; set-up: dose 100 mg/kg; settings: in vivo, ip
Rattus norvegicus [44] = experiment: Anticonvulsant activity after oral administration of 100 mg/kg dose after 4 hr in rats; +means 25% of the animals protected; format: functional, organism-based; set-up: dose 100 mg/kg; how it was run: as §1
Rattus norvegicus [45] = experiment: Toxicity after oral administration of 100 mg/kg dose in rats; + means 25% of the […]; format: functional, organism-based; set-up: dose 100 mg/kg; how it was run: as §4
Mus musculus [46] = experiment: Anti convulsant activity administered intra peritoneally to mouse at maximal electroshock test at 0.5 h after the drug administered with dose of 300 mg/kg; 0/1= No of animals protected /No of animals tested; format: functional
Mus musculus [47] = experiment: Anti convulsant activity administered intra peritoneally to mouse at maximal electroshock test at 0.5 hr after the drug administered with dose of 100 mg/kg; 0/3= No of animals protected /No of animals tested; format: functional
[48] = Toxicity after oral administration of 100 mg/kg dose in rats; + means 25% of the animals exhibit toxicity; format: organism-based; set-up: dose 100 mg/kg, route oral; settings: rat, in vivo; how it was run: as §4
[49] = Anticonvulsant activity after oral administration of 100 mg/kg dose after 30 min in rats; ++ means 50% of the animals protected; format: organism-based; set-up: dose 100 mg/kg, route oral; settings: rat, in vivo, 0.5 h; how it was run: as §1
[50] = Anti convulsant activity administered intra peritoneally to mouse for toxicity at 4 hr with dose of 300 mg/kg; 0/2= No of animals exhibiting toxicity /No of animals tested; format: organism-based; set-up: dose 300 mg/kg; settings: in vivo, ip
Mus musculus [51] = experiment: Anti convulsant activity administered intra peritoneally to mouse for subcutaneous metrazol test at 0.5 hr with dose of 100 mg/kg; 0/1= No of animals protected /No of animals tested; format: functional

SMILES	Activity (Mus musculus [2])	Activity (Mus musculus [4])	Activity (Rattus norvegicus [5])	Activity (Mus musculus [6])	Toxicity [8]	Activity (Mus musculus [9])	Activity (Mus musculus [13])	Activity (Mus musculus [21])	Toxicity [25]	Activity (Mus musculus [27])	Toxicity [28]	Toxicity [29]	Activity (Mus musculus [30])	Toxicity [32]	Activity (Mus musculus [35])	Activity (Mus musculus [37])	Toxicity [43]	also measured
CONC(=O)C1C(C)(C)C1(C)C	0	0	25% of the animals protected	0	0	0	1	0	0	0	0	4	0	–	–	–	–	Anticonvulsant Activity (Rattus norvegicus [1]): 100% of the animals protected; Activity (Mus musculus [3]): 1; ED50 (Mus musculus [7]): 74 mg/kg; Activity (Rattus norvegicus [10]): 25% of the animals protected; Activity (Rattus norvegicus [11]): 9.5; ED50 (Rattus norvegicus [12]): 35 mg/kg; Activity (Rattus norvegicus [14]): 25% of the animals protected; Toxicity [15]: 0; Activity (Rattus norvegicus [16]): 25% of the animals protected; Toxicity [17]: 1; Ratio (Rattus norvegicus [18]): 3.1; Activity (Mus musculus [19]): 1; ED50 (Rattus norvegicus [20]): 333 mg/kg; Anticonvulsant (Mus musculus [22]): 2.2; Activity (Mus musculus [23]): 2; TD50 [24]: 116 mg/kg; ED50 (Rattus norvegicus [26]): 108 mg/kg; Ratio (Mus musculus [31]): 1.4 mg/kg
CC1(C)C(C(=O)NN)C1(C)C	0	0	–	0	0	–	1	0	0	0	0	–	0	1	0	0	–	Toxicity [33]: 2; Activity (Rattus norvegicus [34]): 25% of the animals protected; Activity (Mus musculus [36]): 0; Toxicity [38]: 1
CC1(C)C(C(=O)N=C(N)N)C1(C)C	0	0	–	0	–	–	1	0	0	0	0	4	–	–	–	–	7	Activity (Mus musculus [39]): 1; Toxicity [40]: 4; Toxicity [41]: 2; Activity (Mus musculus [42]): 1
CCN(CCO)C(=O)C1C(C)(C)C1(C)C	0	0	25% of the animals protected	0	–	0	–	0	0	0	0	4	0	1	0	0	7	Activity (Rattus norvegicus [44]): 25% of the animals protected; Toxicity (Rattus norvegicus [45]): 25% of the animals exhibit toxicity; Activity (Mus musculus [46]): 0; Activity (Mus musculus [47]): 0; Toxicity [48]: 25% of the animals exhibit toxicity; Activity [49]: 25% of the animals protected; Toxicity [50]: 0; Activity (Mus musculus [51]): 0
